Like-named read-outs stand apart in the source and are kept apart here. Marks after values point to notes of the source that are not given here.
Key:
[1] = tested on: P388 mouse lymphocytic leukemia cells; settings: cited from earlier work; for ED50: taken from a previous report
[2] = VT-1H NMR quantification of the square/folded conformational equilibrium; format: physicochemical; settings: CH3CN-d3, calculated from ΔG° = ΔH° − TΔS° with van't Hoff parameters
Method in brief: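 Peptide at about 5.0 mM in CH3CN-d3, with shifts referenced to internal […] (0.00 ppm). Protons assigned by 2D-COSY and ROESY (500 ms mixing time). ΔH° and ΔS° came from a linear van't Hoff plot of ln K versus 1/T, and ΔG° at 298 K was then calculated from these parameters.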

Substance | cytotoxicity (in words) ([1]; P388 cells, folded reference peptide) | ED50 ([1]; P388 cells) | cytotoxicity (in words) [1] | ΔG° at 298 K (conformational free energy, square to folded form) [2] [kJ/mol]
cyclo(-Ile-alloThr-D-Val-Thz-)2 (head to tail) [dASC] | no cytotoxicity | >100 ^h μg mL^−1 | no cytotoxicity | –
Ascidiacyclamide [Peptide 1] | – | 10.5 ^a μg mL^−1 | – | 2.19
